Measured values pooled from the literature.
Protocols differ between the studies behind these lines.
CDK7 with cyclin H: Cyclin-dependent kinase 7, with cyclin H (CDK7, Homo sapiens, UniProt P50613)
MTNR1B: Melatonin receptor type 1B (MTNR1B, Homo sapiens, UniProt P49286)
BAZ1A: Bromodomain adjacent to zinc finger domain protein 1A (BAZ1A, Homo sapiens, UniProt Q9NRL2)

Compound | target | test | test system | conditions | quantity | result
CC/C(=C(/CC)c1ccc(O)cc1)c1ccc(O)cc1 | CDK7 with cyclin H | enzyme activity, inhibitor, ADP detection | – | 10 µM | inhibition | 14.7%
COc1cc2c(CCNC(C)=O)c[nH]c2cc1I | MTNR1B | β-arrestin recruitment, agonist | MT2 | 90 min | Emax | 101%
c1ccc(-c2nc(NCC(c3ccccc3)c3ccccc3)c3ccccc3n2)cc1 | Sodium-dependent dopamine transporter (Slc6a3, Rattus norvegicus, UniProt P23977) | transporter uptake, inhibitor, radiometric | – | 12.8 µM | remaining activity | 30%
O=c1cc(CO)occ1O | CDK7 with cyclin H | enzyme activity, inhibitor, ADP detection | – | 10 µM | inhibition | 21.3%
ON=CC1=C(C=Cc2ccccc2)CCC1 | Fibroblast growth factor 23 (Homo sapiens, UniProt Q9GZV9) | thermal stability, DSF | – | 200 µM | ΔTm | 16.5 °C
Cc1cnc(Nc2ccc(OCCN3CCCC3)cc2)nc1Nc1cccc(S(=O)(=O)NC(C)(C)C)c1 | BAZ1A | thermal stability, DSF | – | 10 µM | ΔTm | 0.23 °C
Cc1ccc(C(=O)Nc2ccc(CN3CCN(C)CC3)c(C(F)(F)F)c2)cc1C#Cc1cnc2cccnn12 | Serine/threonine-protein kinase RIO3 (RIOK3, Homo sapiens, UniProt O14730) | enzyme activity, inhibitor | – | 23.5 nM | remaining activity | 93%
C[C@]12CC[C@@H]3c4ccc(O)cc4CC[C@H]3[C@@H]1CC[C@@H]2O | CDK7 with cyclin H | enzyme activity, inhibitor, ADP detection | – | 10 µM | inhibition | 38.3%
CCC(=O)NC1Cc2ccccc2C(c2ccccc2)C1 (centres unmarked) | MTNR1B | GTPγS binding, agonist, radiometric | – | cell membranes | Emax | 34%
C=C1CC[C@@H]2[C@](C)(CO)[C@H](O)CC[C@@]2(C)[C@@H]1C/C=C1/C(=O)OC[C@H]1O | CDK7 with cyclin H | enzyme activity, inhibitor, ADP detection | – | 10 µM | inhibition | 34.6%
CCc1ccc2scc(CCNC(C)=O)c2c1 | MTNR1B | cAMP, agonist, TR-FRET | CHO-K1 | 20 min | Emax | 75%
Oc1ccc(-c2nc(-c3ccncc3)c(-c3ccc(F)cc3)[nH]2)cc1 | BAZ1A | thermal stability, DSF | – | 10 µM | ΔTm | 0.34 °C
COc1ccc2ncn(CCNC(C)=O)c2c1 | MTNR1B | β-arrestin recruitment, agonist | MT2 | – | Emax | 75%
Cc1cc2c(cc1N1C(=O)c3cccc4c(Cl)ccc(c34)C1=O)n(C)c(=O)n2C | BAZ1A | thermal stability, DSF | – | 10 µM | ΔTm | -1 °C
